Our source for the Displacement, IC50 and Ki values is ChEMBL document CHEMBL1140341, “Synthesis and radioligand binding studies of C-5- and C-8-substituted 1-(3,4-dimethoxybenzyl)-2,2-dimethyl-1,2,3,4-tetrahydroisoquinoliniums as SK channel blockers related to N-methyl-laudanosine and N-methyl-noscapine” (J Med Chem, 2005).

In experiment [1] the target is Small conductance calcium-activated potassium channel (Rattus norvegicus) (UniProt P70604+P70606+P70605). As to the kind of experiment: Displacement of [125I]apamin from calcium-activated potassium (SK) channels of rat cortex at 10 uM. An outline of the steps: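 Rat cortical synaptosomes (0.2 mg protein/mL) in 10 mM Tris-HCl pH 7.5 with 5.4 mM KCl and 0.1% BSA. Incubated 1 h at 0 °C with about 10 pM 125I-apamin and 10 μM drug. Filtered on polyethylenimine-coated GF/C filters, washed twice, counted by scintillation. Nonspecific binding defined with 0.1 μM unlabeled apamin; filter binding without synaptosomes subtracted.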
Background: Displacement assays read how much labelled ligand stays bound in the presence of the test substance.

Experiment [2] concerns the target Small conductance calcium-activated potassium channel (Rattus norvegicus, UniProt P70604+P70606+P70605). As to the kind of experiment: Inhibition of [125I]apamin binding to calcium-activated potassium (SK) channel of rat cortex. Summed up: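 Cortical synaptosomes (0.2 mg protein/mL), Tris-HCl 10 mM pH 7.5 buffer with 5.4 mM KCl and 0.1% BSA. 1 h at 0 °C with ±10 pM 125I-apamin and nine drug concentrations (10-4–10-7 M); run for drugs displacing at least 20% at 10 μM. Polyethylenimine-coated GF/C filtration, scintillation counting. Nonspecific binding with 0.1 μM apamin; curve-fitted.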

Broadly, the IC50 is the concentration needed to halve the response being measured. In general, Ki refers to the dissociation constant of the complex between target and ligand, obtained from inhibition or displacement.

Take `COc1ccc(CC2c3cccc(Br)c3CCN2C)cc1OC` (stereo not given): the Displacement in experiment [1] was found to be 1%. On the same count and under the same terms, next, `COc1ccc(CC2c3c(cccc3OC)CC[N+]2(C)C)cc1OC` (stereo not given): 9%; `COc1ccc(CC2c3sc(C)cc3CCN2C)cc1OC` (stereo not given): 1%.

`COc1ccc(CC2c3c(cccc3OC)CCN2C)cc1OC` (stereo not given): the Displacement in experiment [1] was 1%.

With `COc1ccc(CC2c3c(C)cccc3CC[N+]2(C)C)cc1OC.[I-]` (stereo not given), in experiment [2], the IC50 was found to be 28.4 µM and the inhibitory constant (Ki) was 5.5 µM. Further, the Displacement in experiment [1] amounted to 24%.

As to `COc1ccc(CC2c3c(Cl)cccc3CC[N+]2(C)C)cc1OC.[I-]` (stereo not given), in experiment [2], the IC50 came to 50 µM and the Ki came out at 9.3 µM. The Displacement in experiment [1] stood at 23%. As to `COc1ccc(CC2c3c(cccc3C(C)C)CCN2C)cc1OC` (stereo not given), in experiment [1], the Displacement came to 10%. For the molecule `COc1ccc(C[C@H]2c3cc(OC)c(OC)cc3CC[N+]2(C)C)cc1OC.[I-]` [LAUDANOSINE METHIODIDE], in experiment [2], the IC50 worked out at 8.7 µM and the Ki is 1.6 µM. The Displacement in experiment [1] came out at 57%. As for `COc1ccc(CC2c3cccc(Br)c3CC[N+]2(C)C)cc1OC` (stereo not given), in experiment [2], the 50% inhibitory concentration (IC50) worked out at 25.4 µM and the Ki stood at 4.9 µM. For the same molecule, the Displacement in experiment [1] worked out at 29%.

`COc1ccc(CC2c3c(C)cccc3CCN2C)cc1OC` (stereo not given): in experiment [1], the Displacement was determined as 10%. Consider `COc1ccc2c(c1OC)C(=O)OC2C1c2c(cc3c(c2OC)OCO3)CC[N+]1(C)C.[I-]` (stereo not given), for which, in experiment [2], the 50% inhibitory concentration (IC50) is 14.1 µM and the Ki was 3.6 µM. Moreover, the Displacement in experiment [1] was determined as 27%. On the same counts, the results for `CCc1cccc2c1C(Cc1ccc(OC)c(OC)c1)[N+](C)(C)CC2.[I-]` (stereo not given) are 13.6 µM, 2.6 µM and 44%.

`CCc1cccc2c1C(Cc1ccc(OC)c(OC)c1)N(C)CC2` (stereo not given): the Displacement in experiment [1] was 2%. For `COc1ccc(CC2c3c(Br)cccc3CCN2C)cc1OC` (stereo not given), in experiment [1], the Displacement worked out at 10%. For `COc1ccc(CC2c3c(Cl)cccc3CCN2C)cc1OC` (stereo not given), the Displacement in experiment [1] was determined as 5%. As to `COc1ccc(CC2c3c(cccc3C(C)C)CC[N+]2(C)C)cc1OC.[I-]` (stereo not given), in experiment [2], the IC50 was determined as 8.6 µM and the Ki was 1.6 µM. For the same molecule, in experiment [1], the Displacement came out at 55%. As to `COc1ccc(CC2c3sccc3CC[N+]2(C)C)cc1OC` (stereo not given), the Displacement in experiment [1] was determined as 15%. The same measure, in the same setting: next, `COc1ccc(CC2c3sc(C)cc3CC[N+]2(C)C)cc1OC` (stereo not given): 18%. In the case of `COc1ccc(CC2c3cccc(Cl)c3CC[N+]2(C)C)cc1OC` (stereo not given), in experiment [2], the IC50 came out at 39.6 µM and the Ki came out at 7.6 µM. Besides, the Displacement in experiment [1] was 27%. In the case of `COc1ccc(CC2c3sccc3CCN2C)cc1OC` (stereo not given), in experiment [1], the Displacement worked out at 2%. Take `COc1ccc(CC2c3c(Br)cccc3CC[N+]2(C)C)cc1OC.[I-]` (stereo not given): in experiment [2], the IC50 was determined as 35.2 µM and the inhibition constant Ki amounted to 6.8 µM. The Displacement in experiment [1] was 26%. As to `COc1ccc(CC2c3cccc(Cl)c3CCN2C)cc1OC` (stereo not given), the Displacement in experiment [1] was 8%.
